# Bioassay records as filed in PubChem BioAssay.
# HCV NS3 hel inh: HCV NS3 helicase inhibition; 290,000 compounds, 0.56% hits; AID 1800; NS3 helicase DNA unwinding, Cy5 molecular beacon fluorescence; inhibition, % at 10.9 µM;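 active means inhibition above the mean of all tested compounds plus 3 SD, set per campaign, cut at about 35% in these data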
#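 Measured by: Cy5 fluorescence, 0 and 60 min reads / Assay system: NS3 helicase fragment of HCV / Control set: low DMSO, high thioflavine S at 110 µM / Times: 1 h reaction at 25 °C, ATP-initiated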
# EBNA-1 inh: blocks EBNA-1 binding to DNA; EBNA-1 DNA binding, fluorescence polarization; AID 1950; 300,000 compounds, 0.34% hits; inhibition, % at 14.8 µM; in the data active means inhibition above about 28%
# core dimer inh: HCV core protein dimerization inhibition; 300,000 compounds, 0.33% hits; TR-FRET GST/Flag-core106 dimerization, 1536-well; inhibition, % at 5 µM;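 active means inhibition above the mean of all tested compounds plus 3 SD, set per screening campaign, cut at about 45% in these data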
#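 assay system = GST-tagged and Flag-tagged HCV core protein residues 1-106 | controls = unlabelled core106 and no-GST-core106 wells | incubation = compound-protein-antibody incubation 4 h at 22.5 °C | probe or stimulus = Eu donor and XL665 acceptor anti-tag antibodies | read-out = % inhibition based on acceptor/donor emission ratio | signal = TR-FRET 671 and 617 nm emission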
# UBC9 SUMO inh: SUMOylation inhibition; P63279; HTRF SUMOylation assay, SAE1/SAE2 + UBC9, in vitro; inhibition, % at 35 µM; 290,000 compounds, 0.36% hits; AID 2006; in the data active means inhibition above about 50%, passing the limit was not always enough
# Target sequence (P63279 whole entry, looked up): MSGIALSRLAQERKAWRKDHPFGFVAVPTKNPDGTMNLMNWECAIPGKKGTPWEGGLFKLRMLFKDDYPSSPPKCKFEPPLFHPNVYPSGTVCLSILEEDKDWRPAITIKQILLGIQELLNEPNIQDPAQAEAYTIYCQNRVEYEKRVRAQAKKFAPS
# ZTA DNA inh: counter-screen for EBNA-1 inhibitors: inhibitors of Epstein-Barr virus ZTA; P03206; ZTA-DNA binding, fluorescence polarization; inhibition, % at 11 µM; 320,000 compounds, 0.15% hits; AID 2234; in the data active means inhibition above about 33%
# Target sequence (P03206 whole entry, looked up): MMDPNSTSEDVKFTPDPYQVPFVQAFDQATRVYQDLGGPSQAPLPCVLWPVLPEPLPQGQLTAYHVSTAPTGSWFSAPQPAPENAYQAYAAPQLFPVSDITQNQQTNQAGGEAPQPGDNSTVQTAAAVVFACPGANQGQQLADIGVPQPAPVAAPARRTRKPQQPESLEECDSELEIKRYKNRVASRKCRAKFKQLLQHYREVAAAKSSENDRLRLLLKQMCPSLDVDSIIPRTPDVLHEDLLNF
# A number is an active result; – = inactive; · = no result given; + = active, no number. A selection: hits, their analogues and other compounds. The true share with any hit is near 1.4%.
SMILES,HCV NS3 hel inh,EBNA-1 inh,core dimer inh,UBC9 SUMO inh,ZTA DNA inh
O=C(C1CCC(Cn2c(=S)[nH]c3ccccc3c2=O)CC1)N1CCN(c2ccccc2)CC1 (stereo not drawn),–,–,53,·,–
O=C(Nc1ccccc1-c1ccccc1)c1ccccc1,–,–,–,–,–
Cn1nccc1NC(=O)Nc1cccc(Br)c1,–,–,–,65,–
N#Cc1c(-c2ccco2)cc(-c2ccccc2)[nH]c1=O,–,–,–,–,–
Cc1cc(C(=O)OCC(=O)Nc2sc3c(c2C#N)CCC(C)C3)c2ccccc2n1 (stereo not drawn),–,–,53,–,–
O=C(CSC1=NS(=O)(=O)c2ccccc2N1)NCc1ccc(F)cc1,·,–,–,·,–
CCc1ccc(C2C(C(=O)O)c3ccccc3C(=O)N2C)cc1 (stereo not drawn),–,–,–,–,–
O=c1oc(-c2cccs2)nc2sc3c(c12)CCC3,–,–,–,51,–
CC1CCc2c(sc(NC(=O)COC(=O)c3ccc(NC(=O)CC#N)cc3)c2C#N)C1 (stereo not drawn),·,–,–,·,–
CCOC(=O)N/N=C(\CCC(=O)O)c1cccs1,–,–,–,–,–
Cc1ccccc1CSCC(=O)NC(=O)NCc1ccco1,–,–,58,–,–
CCn1ccc(C(=O)Nc2ncc(C)s2)n1,–,–,–,–,–
Cc1ccc(C)c(NC(=O)CCC(=O)NNS(=O)(=O)c2ccc(Cl)cc2)c1,·,·,·,·,–
O=C(COC(=O)c1ncc(Cl)c(Cl)c1Cl)NCCc1ccccc1,·,–,–,·,–
COc1cccc(OC(C)c2ccnc3nc(/N=C/N(C)C)nn23)c1 (stereo not drawn),–,–,–,–,–
NC(=S)n1[nH]c(-c2ccc([N+](=O)[O-])cc2)c(N=Nc2cccc([N+](=O)[O-])c2)c1=O,–,·,·,59,·
COc1ccc2cc3c(N)nn(C(=O)c4cccc([N+](=O)[O-])c4)c3nc2c1,–,–,58,–,–
Cc1c(C=O)c(=O)n(-c2ccccc2)n1C,–,+,–,–,+
Nc1ncnc2oc(-c3ccco3)c(-c3ccco3)c12,–,–,73,78,–
O=C(Nc1nc(-c2ccccc2)cs1)C1CCCN(S(=O)(=O)c2cccc([N+](=O)[O-])c2)C1 (stereo not drawn),–,–,46,–,–
O=C(CS(=O)(=O)c1ccccc1)N1CCN(c2ccccc2)CC1,·,–,–,·,–
CCOc1ccccc1N1Cc2ccccc2C1,–,–,53.6,–,–
COc1ccc(-c2nc3ccc([N+](=O)[O-])cc3[nH]2)cc1,–,–,–,55,–
COCc1cc(=O)n2[nH]c(-c3ccco3)cc2n1,–,–,–,–,–
Cc1ccc(C2=NN=C(NC(=O)CSc3nnc4c5ccccc5n(C)c4n3)SC2)cc1,53,–,–,–,–
SMILES,HCV NS3 hel inh,EBNA-1 inh,core dimer inh,UBC9 SUMO inh,ZTA DNA inh
O=C(NCCS(=O)(=O)N1CCCCCC1)c1ccccc1,·,–,–,·,–
CNC(=O)COC(=O)c1cc(-c2ccco2)nc2ccccc12,–,–,48,63,–
COc1ccc(-c2nc(CSCC(=O)NC3CCN(Cc4ccccc4)CC3)c(C)o2)cc1OC,–,–,–,·,–
CC(C)Cn1c(-c2ccco2)csc1=Nc1cccnc1,–,–,50,–,–
CC1(C)Cc2c(sc3[nH]c(=S)n(Cc4ccco4)c(=O)c23)CO1,–,–,–,–,–
O=C1OCC(c2ccccc2)=C1c1ccccc1,–,–,–,–,–
Cc1oc2c(c(C)cc3oc(=O)c(CC(=O)N[C@@H](C)C(=O)O)c(C)c32)c1C,–,–,–,50.6,–
Oc1ccc(NCc2cccc(OCc3ccccc3)c2)cc1,–,–,–,–,–
O=C(NCCc1ccccc1)c1ccc2nc(-c3ccco3)c(-c3ccco3)nc2c1,–,–,65,–,–
Cc1ccc(CNC(=O)C2CCCN(c3ncnc4c3nc3n4CCCCC3)C2)cc1 (stereo not drawn),–,–,–,–,–
CN(C)/C=N/c1nc2nccc(-c3cccnc3)n2n1,–,–,–,65,–
Cc1ccc(-c2nc3ccccc3o2)cc1NC(=O)c1ccc2c(c1)OCO2,–,–,–,58.2,–
Cc1oc2c(c(C)cc3oc(=O)c(CC(=O)N[C@@H](CCCNC(N)=O)C(=O)O)c(C)c32)c1C,–,–,–,–,–
C/C(=C/C(=O)NCc1ccccc1)C(=O)O,–,–,–,52,–
CN(c1ccc(Cl)cc1)c1cc(=O)n(C)c2ccccc12,–,–,67,–,–
CCn1c(SCC(=O)Nc2ccc3c(c2)c2ccccc2n3CC)nnc1-c1ccco1,–,–,65,–,–
CC1(C)C(=O)Nc2ccccc2N1C(=O)CSc1nc(-c2ccccc2)cs1,–,–,46,–,–
CCCCCCCCCCCCN1C/C(=C\C(=O)OCC)c2cc(C(F)(F)F)ccc2S1(=O)=O,–,–,–,–,–
Cc1sc(NC(=O)c2sc3nc4c(C)cccc4cc3c2N)c(C#N)c1C,–,–,47,–,–
CC1(C)C(/C=C/C=C/C=C/C=C2\N(CCCCS(=O)(=O)O)c3ccc4ccccc4c3C2(C)C)=[N+](CCCCS(=O)(=O)[O-])c2ccc3ccccc3c21,·,51,69,·,61
O=C(N/N=C/c1cc(Cl)cc(Cl)c1O)c1ccncc1,–,–,–,58,–
CN(CCOc1ccc(Cl)cc1)C(=O)c1cc(-c2ccco2)nc2ccccc12,·,–,–,·,–
O=C(c1ccc(F)cc1)N1CCN(c2ccc([N+](=O)[O-])cc2-n2cccc2)CC1,–,–,–,–,–
COc1cc(C2c3c([nH]c(=O)[nH]c3=O)Nc3ccc4ccccc4c32)cc(OC)c1OC (stereo not drawn),–,–,–,77,–
CCC(=O)c1ccc(/C=C/c2nc3ccccc3n2C)o1,–,–,–,62,–
O=C(O)CCC1c2cc3c4cc2OC2Oc5cc6c(cc51)C(CCC(=O)O)c1cc5c7cc1OC(O6)c1cc6cc(c1)Oc1cc(cc(C(=O)O)c1)Oc1cc8cc(c1)C(Oc1cc(c(cc1C5CCC(=O)O)C3CCC(=O)O)OC(O4)c1cc(cc(c1)Oc1cc(cc(C(=O)O)c1)O8)Oc1cc(cc(C(=O)O)c1)Oc1cc(cc2c1)Oc1cc(cc(C(=O)O)c1)O6)O7 (stereo not drawn),·,102,61,·,106
Cc1ccc(S(=O)(=O)c2c(N)n(CCCN(C)C)c3nc4ccccc4nc23)cc1,–,–,–,–,–
O=C(/C=C/c1cccc([N+](=O)[O-])c1)Nc1ccccn1,–,–,–,–,–
Nc1nnc(CCC2CCCCC2)s1,–,–,–,–,–
